In article PMC7571425 (Antiviral Research, 2020):
Like-named read-outs stand apart in the source and are kept apart here.

Assays:
SARS-CoV-2 [1] = assay type: cell-based; details: for reduction in SARS-CoV-2 titers: 33 μM
Cell viability assay [2] = assay type: cell-based; details: human
Summary of the method: (§1)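 Cardiomyocytes were differentiated from H9 hESCs or CMC-hiPSC-011 hiPSCs (CHIR99021, then Wnt inhibitor C59; lactate selection days 10–15). They were exposed to graded drug concentrations (DMSO stocks) for 24 h or 48 h. Viability was read by MTS, absorbance 490 nm. CC50 came from four-parameter nonlinear regression. Mean ± SD of at least two independent experiments in triplicate.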

[3] = Cytotoxicity in mock-infected Vero E6 cells; assay type: cell-based; details: African green monkey
SARS-CoV-2 [4] = experiment: Image-based; assay type: cell-based, SARS-CoV-2 (hCoV/Korea/KCDC-03/2020); details: Severe acute respiratory syndrome coronavirus 2, 48 h, MOI 2.5, 48 h post-infection
hPSC-CMs = experiment: Electrophysiological characterization of hPSC-CMs; assay type: cell-based, human; details: for repolarization: dofetilide 10 nM, E4031 30 nM
SARS-CoV-2 [5] = experiment: CPE-based antiviral assay in Vero E6 cells; assay type: cell-based, SARS-CoV-2 (hCoV/Korea/KCDC-03/2020)
SARS-CoV-2 [6] = experiment: RT-qPCR of intracellular SARS-CoV-2 RNA in hPSC-CMs; assay type: cell-based; details: 0.3 μM and 1 μM
hERG currents = hERG currents (Homo sapiens, UniProt Q12809); experiment: cell-based
Cell viability assay [7] = assay type: cell-based; details: human; remark: listed apart in the source
Summary of the method: as §1

[8] = hESC-CMs (human embryonic stem cell-derived cardiomyocytes)

hERG currents, sequence (Q12809 whole entry): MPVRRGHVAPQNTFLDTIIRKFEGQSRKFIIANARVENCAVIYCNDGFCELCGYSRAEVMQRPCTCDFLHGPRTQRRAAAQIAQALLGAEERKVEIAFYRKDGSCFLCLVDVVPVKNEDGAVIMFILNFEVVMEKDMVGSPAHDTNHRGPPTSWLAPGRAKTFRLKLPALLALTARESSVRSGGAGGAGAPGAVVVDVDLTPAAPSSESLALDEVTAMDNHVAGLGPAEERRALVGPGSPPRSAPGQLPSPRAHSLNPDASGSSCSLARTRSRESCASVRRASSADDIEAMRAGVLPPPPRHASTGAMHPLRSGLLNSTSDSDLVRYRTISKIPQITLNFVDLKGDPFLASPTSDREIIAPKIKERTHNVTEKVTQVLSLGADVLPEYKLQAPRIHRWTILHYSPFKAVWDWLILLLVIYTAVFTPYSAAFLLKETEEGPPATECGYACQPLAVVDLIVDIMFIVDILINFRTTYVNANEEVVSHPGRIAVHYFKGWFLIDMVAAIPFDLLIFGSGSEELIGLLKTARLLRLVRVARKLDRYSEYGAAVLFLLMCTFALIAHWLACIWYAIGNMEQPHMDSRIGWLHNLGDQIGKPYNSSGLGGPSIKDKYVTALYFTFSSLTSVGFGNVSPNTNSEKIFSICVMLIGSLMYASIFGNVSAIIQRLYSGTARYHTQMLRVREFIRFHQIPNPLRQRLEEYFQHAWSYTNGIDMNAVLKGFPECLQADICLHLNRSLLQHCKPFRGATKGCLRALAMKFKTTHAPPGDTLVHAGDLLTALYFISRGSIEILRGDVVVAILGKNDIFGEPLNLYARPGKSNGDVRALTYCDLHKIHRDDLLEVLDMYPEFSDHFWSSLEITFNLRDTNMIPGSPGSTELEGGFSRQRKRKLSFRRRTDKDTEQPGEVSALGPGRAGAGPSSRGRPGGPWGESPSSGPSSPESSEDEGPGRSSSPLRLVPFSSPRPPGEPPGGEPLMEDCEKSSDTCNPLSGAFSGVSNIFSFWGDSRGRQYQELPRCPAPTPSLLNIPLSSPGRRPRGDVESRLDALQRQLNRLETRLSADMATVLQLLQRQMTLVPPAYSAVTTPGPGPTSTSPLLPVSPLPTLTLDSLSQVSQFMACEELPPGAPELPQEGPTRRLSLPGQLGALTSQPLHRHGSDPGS

## CCN(CC)CCCC(C)Nc1ccnc2cc(Cl)ccc12 (centres unmarked) [Chloroquine]
SARS-CoV-2 [1]; hESC-CMs and hiPSC-CMs, highest tested concentration
  infectious viral particle production: complete suppression
SARS-CoV-2 [1]; hESC-CMs
  reduction in SARS-CoV-2 titers: 2.3 log10 PFU/ml
SARS-CoV-2 [1]; hPSC-CMs, 11 μM
  effect on viral titers: did not affect
SARS-CoV-2 [1]; hiPSC-CMs
  reduction in SARS-CoV-2 titers: 0.3 log10 PFU/ml
hiPSC-CMs; 30 min exposure
  Na+ peak amplitude and T-wave: pronounced reduction of Na^+ peak amplitude and T-wave flattening
  field potential duration (FPD): increased the field potential duration (FPD) of hiPSC-CMs in a dose-dependent manner
Cell viability assay [2]; [8]
  CC50 at 48 h: 84.9 µM
[3]
  CC50 at 72 h: > 100 µM
SARS-CoV-2 [4]; hESC-CMs
  EC50: 27.9 µM
  EC90: > 84.9 µM
SARS-CoV-2 [4]; hiPSC-CMs
  EC50: 12.1 µM
  EC90: 24.1 µM

## Cc1cccc(CCN2CCC(C(=O)c3ccc(NS(C)(=O)=O)cc3)CC2)n1 [E4031]
hPSC-CMs
  repolarization: significantly delayed

## NC(=O)c1nc(F)c[nH]c1=O [Favipiravir (T-705), favipiravir]
SARS-CoV-2 [5]
  in vitro antiviral activity against SARS-CoV-2: no apparent in vitro antiviral activity

## CCN(CCO)CCCC(C)Nc1ccnc2cc(Cl)ccc12 (centres unmarked) [Hydroxychloroquine, hydroxychloroquine]
[3]
  CC50 at 72 h: 76.1 µM

## CCC(CC)COC(=O)[C@H](C)N[P@](=O)(OC[C@H]1O[C@@](C#N)(c2ccc3c(N)ncnn23)[C@H](O)[C@@H]1O)Oc1ccccc1 [Remdesivir]
SARS-CoV-2 [5]; CC50/EC50
  selectivity index (SI): > 50
SARS-CoV-2 [6]
  intracellular viral mRNA synthesis: complete inhibition
hERG currents
  IC50: > 100 µM
Cell viability assay [7]
  CC50 at 24 h: 39.4 µM
  CC50 at 48 h: 15.6 µM
SARS-CoV-2 [1]; hESC-CMs and hiPSC-CMs, 0.3 μM and 1 μM remdesivir
  viral particle production: Complete suppression
SARS-CoV-2 [1]; hPSC-CMs, 0.1 μM
  reduction of viral titer: minimal reduction
hiPSC-CMs; 30 min exposure
  concentration that reduced Na+ peak amplitudes and spontaneous beating rates, followed by complete cessation of spontaneous beating: ≥ 30 µM
  field potential duration (FPD): dose-dependent prolongations of FPD
hiPSC-CMs; data not shown
  Early afterdepolarizations (EADs) and delayed afterdepolarizations (DADs): not detected
Cell viability assay [2]; [8]
  CC50 at 24 h: 17.7 µM
  CC50 at 48 h: 10.2 µM
Cell viability assay [2]; hPSC-CMs (hESC-CMs and hiPSC-CMs)
  CC50: 10.2 to 39.4 µM
[3]
  CC50 at 72 h: > 100 µM
SARS-CoV-2 [4]; hESC-CMs
  EC50: 0.6 µM
  EC90: 1.3 µM
SARS-CoV-2 [4]; hiPSC-CMs
  EC50: 0.2 µM
  EC90: 0.33 µM

## CN(CCOc1ccc(NS(C)(=O)=O)cc1)CCc1ccc(NS(C)(=O)=O)cc1 [dofetilide]
hPSC-CMs
  repolarization: significantly delayed

## CC(C)NCC(O)c1ccc(O)c(O)c1 (centres unmarked) [isoprenaline]
hPSC-CMs; 100 nM
  rate of AP: substantially increased
